Hits are enriched below; roughly 1.8% of the tested compounds scored in any of these assays.
M5 ag: human M5 muscarinic receptor agonists, primary screen, CHO-K1 cells, Fluo-8 calcium fluorescence; AID 624037, 2012; actives 0.19% (n = 360,000); activation, % at 3 µM; CHO-K1 hM5 cells; 0% DMSO wells, 100% maximal acetylcholine response; Muscarinic acetylcholine receptor M5 (Homo sapiens), P08912;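 active means activation above the run's mean over test compounds plus 3 SD, cut at about 23% in these data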;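 further: signal is peak over basal fluorescence ratio across the kinetic read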
CHRM5 PAM: human M5 muscarinic receptor positive allosteric modulators, primary screen, CHO-K1 cells, Fluo-8 calcium fluorescence; CHO-K1 hM5, ACh EC20 PAM; 0% = ACh EC20, 100% = ACh EC100; Muscarinic acetylcholine receptor M5 (Homo sapiens), P08912; actives 0.3% (n = 360,000); activation, % at 3 µM;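 active means activation above the run cutoff, the mean activation of all test compounds plus 3 SD, cut at about 18% in these data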
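Assay system: CHO-K1 hM5 cells / Incubation: Fluo-8 loading 80 min at 37 °C plus 30 min room temperature / Technique: Fluo-8 calcium dye fluorescence, kinetic read / Repeats: single replicate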
CHRM4 agonist: human M4 muscarinic receptor agonists, primary screen, CHO-K1 cells, Fluo-8 calcium fluorescence; AID 624127, 2012; CHO-K1 hM4/Gqi5; vehicle 0%, full acetylcholine response 100%; activation, % at 3 µM; actives 0.14% (n = 360,000);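 active means activation above the run mean over all test wells plus 3 SD, cut at about 32% in these data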;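 further: peak over basal fluorescence ratio per well then scaled between controls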
Target sequence (P08173 whole entry, looked up): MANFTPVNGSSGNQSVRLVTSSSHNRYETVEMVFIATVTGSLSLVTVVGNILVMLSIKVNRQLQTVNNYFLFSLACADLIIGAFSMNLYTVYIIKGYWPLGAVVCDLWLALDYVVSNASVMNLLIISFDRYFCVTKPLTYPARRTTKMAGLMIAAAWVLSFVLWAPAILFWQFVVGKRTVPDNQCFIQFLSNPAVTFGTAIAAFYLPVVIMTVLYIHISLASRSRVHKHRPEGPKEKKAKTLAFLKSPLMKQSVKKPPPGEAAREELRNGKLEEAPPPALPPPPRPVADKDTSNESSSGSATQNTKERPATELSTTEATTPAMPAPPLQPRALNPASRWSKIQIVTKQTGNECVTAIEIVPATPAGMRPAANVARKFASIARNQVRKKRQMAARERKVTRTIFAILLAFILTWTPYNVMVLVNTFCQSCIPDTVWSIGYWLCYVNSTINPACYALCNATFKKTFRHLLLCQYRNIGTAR
M4 antag: human M4 muscarinic receptor antagonists, primary screen, CHO cells, Fluo-8 calcium fluorescence. Muscarinic acetylcholine receptor M4 (Homo sapiens), P08173. CHO-hM4 cells, ACh EC80. inhibition, % at 3 µM. actives 0.73% (n = 360,000). AID 624125, 2012;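 active means inhibition above its plate's cutoff, the mean inhibition of sample wells plus 3 SD, cut at about 27% in these data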
M4 PAM: human M4 muscarinic receptor positive allosteric modulators, primary screen, CHO-K1 cells, Fluo-8 calcium fluorescence; Muscarinic acetylcholine receptor M4 (Homo sapiens), P08173; CHO-K1 hM4/Gqi5, ACh EC20; 0% = ACh EC20, 100% = maximal ACh; activation, % at 3 µM; actives 0.4% (n = 360,000);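 active means activation above its plate's cutoff, the mean activation of sample wells plus 3 SD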
M5 antag: human M5 muscarinic receptor antagonists, primary screen, CHO cells, Fluo-8 calcium fluorescence; AID 624040, 2012; Muscarinic acetylcholine receptor M5 (Homo sapiens), P08912; inhibition, % at 3 µM; actives 0.59% (n = 360,000); CHO-hM5 cells, ACh EC80;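 active means inhibition above a per-plate cutoff, the mean of that plate's test compounds plus 3 SD, cut at about 27% in these data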
Hits are given with their value; 0 = inactive.

SMILES | M5 ag | CHRM5 PAM | CHRM4 agonist | M4 antag | M4 PAM | M5 antag
CC(C)=CC(=O)O[C@@H]1Cc2c(ccc3ccc(=O)oc23)OC1(C)C | 0 | 25 | 0 | 0 | 0 | 0
O=C1N[C@@H](c2ccccc2)COC(=O)[C@@H](Cc2ccc(F)cc2)C/C=C\C[C@@H]1CC(=O)N(CCO)Cc1ccccc1 | 0 | 0 | 56 | 0 | 0 | 0
O=C(O)C(Cc1c[nH]c2ccccc12)NS(=O)(=O)c1cccc(Cl)c1Cl (stereo not given) | 0 | 0 | 0 | 0 | 0 | 0
COc1ccc(C(=O)NNC(=O)CSc2nnc(C)n2C)cc1 | 0 | 0 | 0 | 0 | 0 | 0
CC(=O)NC(=S)Nc1ccc(NC(=S)NC(=O)/C=C/c2ccco2)cc1 | 25 | 0 | 0 | 0 | 34 | 0
O=C(Nc1ccc(S(=O)(=O)Nc2ccccn2)cc1)C(F)(F)F | 0 | 0 | 0 | 0 | 0 | 0
NC(=O)CCN1CCN(CCOC2Cc3cc(Cl)ccc3Sc3ccccc32)CC1 (stereo not given) | 0 | 0 | 0 | 0 | 0 | 28
COc1ccc(Cn2ccnc2)cc1[N+](=O)[O-] | 0 | 0 | 0 | 0 | 0 | 0
CC(C)CC(=O)NC(=S)Nc1ccc(S(=O)(=O)N2CCCC2)cc1 | 0 | 0 | 0 | 0 | 0 | 0
Nc1nnnn1N=C1CCCCC1 | 0 | 29 | 0 | 0 | 0 | 0
O=C(COC(=O)COc1ccccc1)Nc1ccc(Br)cc1F | 0 | 0 | 0 | 0 | 14.5 | 0
O=C(C[C@H]1C/C=C\CC[C@H](Cc2ccc(F)cc2)C(=O)OC[C@H]2CCCN2C1=O)N[C@@H](CO)Cc1ccccc1 | 0 | 0 | 0 | 0 | 0 | 0
COc1cc(CNCCc2ccccc2)cc(Cl)c1OCc1ccccc1 | 0 | 0 | 0 | 27 | 0 | 0
CC(NCCC(c1ccccc1)c1ccccc1)c1ccccc1 (stereo not given) | 0 | 0 | 0 | 45 | 0 | 0
CCC(C)[C@@H](C(=O)Nc1ccc2c(c1)OCO2)N1Cc2ccccc2C1=O (stereo not given in full) | 0 | 0 | 0 | 0 | 19 | 0
CN(C(=O)CSc1ncnc2sccc12)C1CCCCC1 | 0 | 0 | 0 | 0 | 0 | 0
COc1cccc(NC(=O)CN(C)C(=O)c2cc(-c3ccccc3)nn2-c2ccccc2)c1 | 0 | 0 | 0 | 0 | 18.1 | 0
COc1ccc([N+](=O)[O-])c(S(=O)(=O)c2ccc(Cl)cc2)n1 | 0 | 0 | 0 | 0 | 0 | 0
Cc1ccc(CC2(OCCN(C)C)CCC(C(C)(C)C)CC2)cc1 (stereo not given) | 0 | 0 | 0 | 0 | 0 | 0
O=C(CCN1CCN(CCO)CC1)Nc1ccc(OCc2ccccc2)cc1 | 0 | 0 | 0 | 0 | 0 | 0
COc1ccc(C2=NS(=O)(=O)N(C)C(C(=O)N3CCC(C(N)=O)CC3)=C2)cc1 | 0 | 0 | 0 | 34 | 0 | 0
CN(C)c1cc[n+](CC(=O)Nc2ccc(Oc3ccccc3)cc2)cc1 | 0 | 0 | 0 | 43 | 0 | 0
CC1=CC(C)(C)NC(=S)N1c1ccccc1C | 0 | 0 | 0 | 0 | 0 | 0
Cc1cc(C)c2sc(NNC(=O)C3COc4ccccc4O3)nc2c1 (stereo not given) | 0 | 0 | 0 | 0 | 16 | 0
Cc1ccc(F)c(S(=O)(=O)NC(=O)C2(C)CCN2C(=O)c2sccc2C)c1 (stereo not given) | 0 | 0 | 0 | 0 | 0 | 0
SMILES | M5 ag | CHRM5 PAM | CHRM4 agonist | M4 antag | M4 PAM | M5 antag
CCN(CC#CCC1(O)c2ccccc2-c2ccccc21)C(C)C | 0 | 0 | 0 | 35 | 0 | 39
CC1(C)CC(=O)C(=Cc2cn(CCC#N)nc2-c2ccc(Cl)cc2)C(=O)C1 | 0 | 0 | 0 | 0 | 19.8 | 0
CCN(CC)C1Oc2cc3c(cc2C(c2cc(OC)c(OC)c(OC)c2)C1C)OCO3 (stereo not given) | 0 | 0 | 0 | 0 | 0 | 0
O=C1N=c2ccccc2=C1c1sc(NS(=O)(=O)Cc2ccccc2)nc1O | 0 | 0 | 0 | 0 | 0 | 0
COc1ccc(OC(=O)COc2ccccc2C)cc1 | 0 | 0 | 0 | 0 | 0 | 0
O=C(NCC[C@H]1CC[C@@H](NC(=O)C2CCOCC2)[C@@H](CO)O1)Nc1ccc(Cl)cc1 | 0 | 0 | 0 | 0 | 0 | 0
CC(C)CCN1CC(C(=O)NCc2ccc(F)cc2)CC1=O (stereo not given) | 0 | 0 | 0 | 0 | 0 | 0
CC(C)Cn1c(N)c(C(=O)CCl)c(=O)n(C)c1=O | 0 | 0 | 0 | 0 | 0 | 0
Cc1c(C(C)C)c(=O)n(-c2ccc(S(=O)(=O)NC3CCCCC3)cc2)n1C | 0 | 0 | 0 | 0 | 0 | 30.3
Cc1ccc2c(Cl)cc(Cl)c(OCC(=O)NCCc3ccccn3)c2n1 | 0 | 0 | 0 | 77 | 0 | 0
O=C(Oc1ccccc1)N1CCCCC1 | 0 | 0 | 0 | 0 | 0 | 0
N#CCCn1cc(/C=N/O)c(-c2cccc([N+](=O)[O-])c2)n1 | 0 | 0 | 0 | 0 | 0 | 47
CCOC(=O)C1(C)CCCN(C(=O)c2ccccc2F)C1 (stereo not given) | 0 | 0 | 0 | 0 | 0 | 0
Cc1ccc(C(=O)c2cc([N+](=O)[O-])ccc2N2CCN(C)CC2)cc1 | 0 | 0 | 0 | 0 | 0 | 0
CC1CCCC(C)N1C(=O)COC(=O)c1cccnc1Cl (stereo not given) | 0 | 0 | 0 | 0 | 0 | 0
CC1Cc2cc(-c3csc(NC(=O)Cc4cccs4)n3)ccc2N1S(C)(=O)=O (stereo not given) | 0 | 0 | 0 | 29 | 0 | 0
Cn1nc(C(C)(C)C)cc1C(=O)NCc1cc(F)cc2c1OCOC2 | 0 | 0 | 0 | 0 | 0 | 29
O=C(c1cccc(Cl)c1)N1CCCC(C(=O)N2CCCCCC2)C1 (stereo not given) | 0 | 0 | 0 | 0 | 0 | 0
C[C@H](CO)N1C[C@H](C)[C@H](CN(C)C(=O)Nc2ccccc2)OCc2cnnn2CCCC1=O | 0 | 0 | 0 | 0 | 0 | 0
COc1cccc(CNc2nc(NCc3ccccc3)nc3ccsc23)c1 | 31.2 | 0 | 58.2 | 43.6 | 0 | 44.8
COc1ccc(NC(=O)c2cc(=O)c3ccccc3o2)cc1Cl | 0 | 0 | 0 | 0 | 23 | 0
COc1ccc2noc3c2c1C(=O)c1ccccc1-3 | 51.4 | 0 | 59.3 | 36.5 | 0 | 27.9
COc1ccc(N2Cc3ccc(OC)c(OC)c3C2=O)cc1 | 0 | 0 | 0 | 60 | 0 | 0
CCOC(=O)/C=c1\s/c(=C\c2ccc(C)cc2)c(=O)n1CC(=O)NCc1ccco1 | 0 | 0 | 0 | 0 | 18.9 | 0
Cc1cc(C(=O)CCC(=O)NCc2ccccc2F)c(C)s1 | 0 | 0 | 0 | 0 | 0 | 0
CSc1ccc(/C=c2\s/c(=C\C(=O)C(C)(C)C)n(CC(=O)NCCC3=CCCCC3)c2=O)cc1 | 0 | 0 | 0 | 0 | 0 | 0
Nn1c(=O)c2ccccc2n2c(SCc3ccccc3)nnc12 | 0 | 38.1 | 0 | 0 | 0 | 29.4

Source: PubChem
